Only some compounds are listed: those with a hit (about 4.6% of all), similar ones and a draw of the others.
NALP1 inh: NALP1 inhibition; S. cerevisiae NALP1/ASC/caspase-1 growth, X-gal OD620, 72 h; inhibition, % at 10 µM; 0.61% of 280,000 active; in the data active = inhibition mostly above about 24%, no sharp cut-off; inactive = mostly below about 32%
NLRP3 yeast inh: inhibitors of NALP3 inflammasome in yeast | Yeast reconstituted NLRP3/ASC/caspase-1, beta-gal luminescence, 24 h | AID 2825 | inhibition, % at 10 µM | 0.39% of 330,000 active;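 active = inhibition of 50% or more; inactive = inhibition below 50%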;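 note: plate controls were induced DMSO wells for no effect and uninduced yeast grown without galactose for full effect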
PolyA inhibitor: inhibitors of polyadenylation in S. cerevisiae; S. cerevisiae SKY197-pL101 polyadenylation reporter, beta-gal luminescence; efflux-impaired pdr1/pdr3 knockout yeast; score 100 = 6 SD above DMSO; 0.02% of 300,000 active; activity score, % at 12 µM; AID 1875;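 active = lowest replicate activity score at least 50, where 100 means six control SD above control mean; inconclusive = lowest score under 50 but half or more replicates reach 50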;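 note: yeast exposed to compound for 9 h at 30 °C; higher score means more reporter readthrough which indicates perturbed polyadenylation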
Arrestin-AP2 inh: blocks beta-arrestin peptide binding to AP2 adaptin | inhibition, % at 10 µM | FITC-arrestin peptide / GST-AP2 beads, flow cytometry; AP2 beta2 appendage carries R879A mutation | 0.31% of 340,000 active;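 active = inhibition above a set limit, near 3 SD of compounds lacking own fluorescence, cut at about 54% in these data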;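 note: plate controls were DMSO wells for no effect and 5 µM unlabelled arrestin peptide for full effect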
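test system = AP2 appendage R879A on GSH beads | buffer or medium = PBS plus Tween 20 (0.05%) and BSA (0.1%) | incubation = 12 min plus 1 h, RT | detection = bead flow cytometry, FITC channel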
Pemphigus Ab inh: human desmoglein-3 autoantibody binding inhibition. DSG3-coupled beads, scFv-anti-DSG3-GFP binding, flow cytometry; stronger effect = lower value. P32926. 0.48% of 310,000 active. binding (percent of control), % at 10 µM;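 active = binding more than 3 SD below its plate's average and above zero; inconclusive = below that plate limit but binding exactly zero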;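 note: hits lower antibody fragment binding to DSG3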
Target sequence (P32926 whole entry, looked up, the tested form may be a part): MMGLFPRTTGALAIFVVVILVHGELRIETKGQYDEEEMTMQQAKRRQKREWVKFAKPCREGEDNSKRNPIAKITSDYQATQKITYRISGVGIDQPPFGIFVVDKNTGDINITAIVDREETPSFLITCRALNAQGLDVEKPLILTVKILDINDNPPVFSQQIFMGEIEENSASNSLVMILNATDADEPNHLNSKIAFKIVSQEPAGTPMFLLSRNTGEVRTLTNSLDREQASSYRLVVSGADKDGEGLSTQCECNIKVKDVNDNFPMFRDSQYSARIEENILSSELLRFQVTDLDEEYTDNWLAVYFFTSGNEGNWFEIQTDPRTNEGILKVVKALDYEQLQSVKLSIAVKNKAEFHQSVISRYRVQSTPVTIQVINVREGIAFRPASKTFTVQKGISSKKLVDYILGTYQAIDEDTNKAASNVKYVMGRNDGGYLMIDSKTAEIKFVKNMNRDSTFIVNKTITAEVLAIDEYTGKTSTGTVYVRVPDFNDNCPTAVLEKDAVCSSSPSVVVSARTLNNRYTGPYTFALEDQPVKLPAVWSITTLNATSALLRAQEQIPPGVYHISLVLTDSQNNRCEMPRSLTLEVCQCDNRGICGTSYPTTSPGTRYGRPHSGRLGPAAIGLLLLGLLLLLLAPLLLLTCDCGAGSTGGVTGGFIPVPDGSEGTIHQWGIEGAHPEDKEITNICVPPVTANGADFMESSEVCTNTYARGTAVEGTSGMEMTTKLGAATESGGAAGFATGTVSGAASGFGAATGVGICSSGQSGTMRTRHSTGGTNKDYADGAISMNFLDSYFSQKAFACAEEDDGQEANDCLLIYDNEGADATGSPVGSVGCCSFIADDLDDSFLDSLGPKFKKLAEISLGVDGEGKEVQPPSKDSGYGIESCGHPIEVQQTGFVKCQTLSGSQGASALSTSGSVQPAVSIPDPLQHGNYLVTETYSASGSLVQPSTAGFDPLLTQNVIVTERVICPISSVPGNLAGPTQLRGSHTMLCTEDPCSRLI
ALR inh: inhibitors of human sulfhydryl oxidase ALR; P55789; purified ALR, DTT oxidation, H2O2 HRP-luminol luminescence; inhibition, % (concentration not given with the values); 3.8% of 290,000 active; AID 485317;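 active = mean replicate inhibition above about 79%, with every replicate also reaching it, limit read from the data; inconclusive = only one of the two criteria met; inactive = mean below limit and not every replicate reaching it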
An asterisk follows results filed as active; ? = inconclusive; . = no result given.

SMILES	NALP1 inh	NLRP3 yeast inh	PolyA inhibitor	Arrestin-AP2 inh	Pemphigus Ab inh	ALR inh
COc1ccc(CCNCc2cc(C)n(-c3ccc(OC)cc3)c2C)cc1	31.6	30.4	-0.3	13.1	112.9	.
Cc1cc2nc3c(=O)[nH]c(=O)[nH]c3nc2c([N+](=O)[O-])c1N	11.4	.	.	52.0	34.8*	.
NC(=O)CSc1nnc(Cc2csc(Nc3ccccc3)n2)n1Cc1ccccc1	18.3	16.6	-3.6	11.3	105.6	78.8*
Cc1cc(C)nc(NCC(O)CNc2ccccc2Cl)n1 (configuration not stated)	16.6	32.9	3.9	13.5	.	92.0*
Cc1noc(C)c1C(=O)OC(C)C(=O)c1ccc(C(C)(C)C)cc1 (configuration not stated)	.	.	.	.	100.1	.
COC(=O)/C=C1\C(=O)N(c2nc3ccc(OC)cc3s2)C(=S)N1c1ccc(F)cc1	24.4	-3.7	10.7	.	.	-3.9
Cc1ccccc1Nc1c(-c2ccncc2)nc2ccc(Br)cn12	-41.5	14.9	2.7	5.8	92.0	98.4*
O=C(N/N=C/c1ccc(O)cc1)c1cccc(C(F)(F)F)c1	-27.3	11.7	8.8	-20.5	102.5	97.8*
C/C(CC(=O)Nc1ccc(N(C)C)cc1)=N\NC(=O)c1ccc([N+](=O)[O-])cc1	-3.5	-1.4	6.9	-3.4	116.9	94.9*
COc1ccc(NC(=O)CSc2nc(O)cc(=O)n2-c2ccccc2OC)cc1	4.0	1.2	7.6	0.5	106.4	98.1*
CN(C)Cc1c(O)ccc2c1O/C(=C\C=C\c1ccccc1)C2=O	44.1*	8.5	-0.2	21.1	105.2	.
COc1ccc(-c2nc(CSCC(=O)NCc3ccco3)c(C)o2)cc1	10.0	1.5	-20.6	8.5	106.5	99.2*
O=C(/C=C/c1ccc([N+](=O)[O-])cc1)NCCN1C(=O)S/C(=C\c2ccc(F)cc2)C1=O	4.1	-9.4	1.9	-9.2	93.2	-18.1
COc1ccc(CNC(=O)c2cc(S(=O)(=O)N3CCCCC3)ccc2N2CCOCC2)cc1OC	.	.	.	2.8	104.2	.
CCCCn1c(SCC(=O)Nc2ccc(OC)cc2)nc2ccc(N3CCOCC3)cc2c1=O	.	-3.8	5.6	20.4	97.9	99.0*
O=C(Oc1c(CN2CCOCC2)cc(Cl)c2cccnc12)c1cccs1	14.1	37.7	-9.6	29.4	.	.
COc1ccc(NC(=S)N(C(C)C)C2CCN(C(C)C)CC2)cc1Cl	47.3*	7.6	-9.7	.	.	-12.7
COc1ccc(NC(=O)COC(=O)C2CCN(S(=O)(=O)c3cccs3)CC2)cc1	15.6	5.7	7.9	12.3	100.7	-1.1
C/C=C/Cn1c(SCc2ccc(C)cc2)nc2c1c(=O)[nH]c(=O)n2C	3.0	5.8	-1.0	4.0	70.8*	-0.3
CC(=O)OC1(C)C=Cc2ccccc2C1=NS(=O)(=O)c1ccccc1 (configuration not stated)	.	.	.	.	106.3	.
O=C(O)c1cc(-c2ccccc2)c(N2CCOCC2)s1	9.6	8.1	11.4	8.5	103.7	99.0*
COc1ccc(CC(=O)N/N=C(\C)CC(=O)Nc2ccc(N(C)C)cc2)cc1	5.3	23.3	5.0	-5.5	.	94.5*
CC(C)c1nc2n[nH]c(N)c2c2c1CSC(C)(C)C2	6.9	7.1	2.1	-10.8	94.1	98.1*
COc1ccccc1NC(=S)NCc1ccc(F)cc1	-2.6	-11.3	12.7	9.5	104.9	-24.2
CCCn1c(N)c(C(=O)CN(C)CC(=O)Nc2c(Cl)cccc2Cl)c(=O)[nH]c1=O	.	6.6	.	0.4	.	-5.3
SMILES	NALP1 inh	NLRP3 yeast inh	PolyA inhibitor	Arrestin-AP2 inh	Pemphigus Ab inh	ALR inh
COC(=O)Cn1ncc(N(C)Cc2ccccc2)c(Cl)c1=O	12.8	-16.7	1.0	25.5	.	0.3
O=C(NCc1ccc2c(c1)OCO2)c1cc2c(s1)CSC2	29.1	25.7	-6.0	2.8	108.0	97.0*
N#Cc1cccc2cnccc12	14.1	-12.3	-1.8	-6.9	102.5	-3.3
COc1ccccc1CCNC(=O)c1nccnc1C(=O)O	6.3	6.5	-3.3	5.4	117.1	-4.0
NS(=O)(=O)c1ccc(CCNC(=O)Cc2cccs2)cc1	10.6	13.9	12.3	-6.0	111.5	-17.7
Cc1nc2ccc(-c3nc4ccc(N)cc4[nH]3)cc2[nH]1	-13.9	6.3	-9.0	-7.1	91.8	99.5*
CCc1nnc(NC(=O)CSc2ncnc3c2oc2ccccc23)s1	-35.1	5.8	15.0	18.9	-17.4*	14.3
C/C(=N/Nc1ccnc2cc(Cl)ccc12)c1ccc(N)cc1	.	44.0	-12.2	10.8	.	98.4*
CCOC(=O)c1cc(CC)sc1N	-9.7	-12.0	24.8	5.2	103.9	-1.8
Cn1c(C2CCCCC2)nc2cc(N)ccc21	24.9	15.2	-2.7	-3.3	105.4	88.7*
Cc1noc(C)c1S(=O)(=O)Nc1ccc(C#N)cc1	-47.2	14.2	4.8	26.6	101.1	-8.2
O=C(NCc1ccco1)c1cc2c(s1)CSC2	.	16.3	-3.1	.	.	98.8*
Oc1ccc(-c2nc(-c3ccc(O)c(O)c3)cs2)cc1	10.2	9.6	18.2	2.0	103.4	98.9*
O=C(O)C(CCc1ccccc1)(Cc1ccccc1)C(=O)O	.	.	.	-8.0	91.8	.
CC(=O)N1N=C(c2ccc(C(C)(C)C)cc2)OC1(C)C	31.0	3.9	8.8	-6.0	96.7	-15.7
Cc1c(N=C/C=C2\N(C)c3ccccc3C2(C)C)c(=O)n(-c2ccccc2)n1C	-2.8	1.3	10.0	28.8	82.2	93.3*
NS(=O)(=O)c1cccc(NC(=O)c2cc3ccccc3o2)c1	4.2	9.7	8.7	-5.4	109.0	-2.2
CCOC(=O)C1CCCN(C(=O)c2cc(S(=O)(=O)Nc3ccccc3OC)ccc2C)C1 (configuration not stated)	-6.9	-6.4	-5.1	-1.1	102.0	-3.0
CC(C)(C)c1cc(C2=CSC3=NCCN23)cc(C(C)(C)C)c1O	3.8	32.3	-17.2	-4.7	99.7	.
O=C(Nc1cnccn1)Nc1ccccc1Cl	15.2	14.8	-16.9	1.7	105.5	-6.2
Cc1csc(NC(=O)CSc2nncc(=O)n2N)n1	14.9	6.4	-1.9	-14.0	.	98.5*
Cc1ccc(SCC(=O)OCC(=O)N(CCC#N)c2ccccc2)cc1	.	6.7	.	-6.2	.	3.5
O=C(NCC1CCCO1)c1ccc2c(c1)N(Cc1ccc(Cl)cc1)CCS2 (configuration not stated)	.	.	.	.	108.2	.
Cc1ccc(C(=O)CSc2nnc(-c3cccs3)n2C)o1	-18.3	-1.7	?	3.5	96.3	49.4
O=C(NCc1ccccc1)/C(=C/c1ccco1)NC(=O)c1ccco1	17.8	6.3	3.2	9.9	90.7	93.2*
Cc1nc2ccccc2n1CCc1nc2c3ccccc3nc(=S)n2[nH]1	-13.7	11.0	0.7	-24.1	102.8	91.6*
Cc1ccc(NC(=O)CSc2ncc(S(=O)(=O)c3ccccc3)c(=O)[nH]2)cc1C	14.0	-12.1	16.9	5.0	110.3	99.8*

Screens: PubChem BioAssay, several laboratories
